# Experimental data pooled from the literature.
# Each line is one published result; the experiments were not run side by side.
# Cell line: A-375
# Effect on: cell growth or viability
Compound,test,conditions,IC50 [nM]
CNc1cccc(Nc2nc(-c3ccncc3)nc3c2CNCC3)c1,MTT,,35200
CN1CCc2c(c3ccccc3n2Cc2ccc(C(=O)NO)cc2)C1,CCK-8,48 h,14800
COc1cccc2c1C(=O)c1c(O)c3c(c(O)c1C2=O)C[C@@](O)(C(=O)CO)C[C@@H]3O[C@H]1C[C@H](N)[C@H](O)[C@H](C)O1,,96 h,32.9
COc1cccc(Nc2nc(-c3ccncc3)nc3c2CNCC3)c1,MTT,,37200
COc1cc(C(=O)c2nc(-c3cccc4[nH]ccc34)c[nH]2)cc2c1OC=CO2,MTS,72 h,11.5
Fc1ccccc1Nc1nc(-c2ccncc2)nc2c1CNCC2,MTT,,> 100000
CN1CCC(NC2CCc3[nH]c4c(C(N)=O)ccc(-c5ccccc5Cl)c4c3C2)CC1 (stereo not drawn),,96 h,26.8
C[C@H]1COCCN1c1nc(N2CCOC[C@@H]2C)c2ccc(-c3cccc(C(=O)NCCOCCOCCOCCONC(=O)c4ccc(F)c(F)c4Nc4ccc(I)cc4F)c3)nc2n1,WST-1,72 h,11600
COc1cc(C(=O)c2nc(-c3cccc4[nH]cnc34)c[nH]2)cc(OC)c1OC,MTS,72 h,19.7
COc1ccc(-c2ccc3c(N4CCOC[C@@H]4C)nc(N4CCOC[C@@H]4C)nc3n2)cc1COC(=O)CCOCCOCCOCCONC(=O)c1ccc(F)c(F)c1Nc1ccc(I)cc1F,WST-1,72 h,204
CC(=O)O[C@H]1C(=O)[C@@]2(C)[C@H]([C@H](OC(=O)c3ccccc3)[C@]3(O)C[C@H](OC(=O)[C@H](O)[C@@H](NC(=O)c4ccccc4)c4ccccc4)C(C)=C1C3(C)C)[C@]1(OC(C)=O)CO[C@@H]1C[C@@H]2O,MTS,72 h,3
CC(C)(C)c1cnc(CSc2cnc(NC(=O)C3CCN(C(=O)CCCCCCCN4Cc5cc6c(cc5C4)C(=O)N(C4CCC(=O)NC4=O)C6=O)CC3)s2)o1 (stereo not drawn),MTT,,83.3
